Source: ChEMBL document CHEMBL1795235, “Quercetin diacylglycoside analogues showing dual inhibition of DNA gyrase and topoisomerase IV as novel antibacterial agents” (J Med Chem, 2011)
Converted amounts (≈) assume the structure as drawn.

Assays:
[1] = Inhibition of Staphylococcus aureus DNA Topoisomerase 4-mediated decatenation of kDNA after 30 mins by densitometry
Summary of the method: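 Purchased S. aureus topoIV, one unit with 200 ng kDNA, 37 °C, 30 min. Products resolved on 1.0% agarose in TAE. IC50 of decatenation from densitometry by interpolation equation, at least three determinations.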

[2] = Inhibition of Escherichia coli DNA gyrase assessed as inhibition of pBR322 supercoiling by densitometry
Summary of the method: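 One unit of E. coli gyrase with 0.5 μg relaxed pBR322 DNA, 37 °C, 30 min. Stopped with sucrose/EDTA dye, run on 1.0% agarose in TAE. IC50 from densitometry via log-interpolation equation.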

Staphylococcus aureus [3] = test: Antibacterial activity against methicillin-susceptible Staphylococcus aureus 209P after 24 hrs by microdilution method; assay type: functional
Summary of the method: (§1)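 Broth microdilution in Mueller-Hinton broth with 0.85% NaCl, inoculum about 10^5 CFU per 100 μL. Compounds were diluted in water from 25.6 mg/mL stocks to final 2-fold series of 0.062–128 μg/mL. Plates were incubated 24 h at 35 °C. MIC was the lowest concentration at which all triplicate wells were clear, from three independent determinations.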

Streptococcus pneumoniae = test: Antibacterial activity against Streptococcus pneumoniae R6 after 24 hrs by microdilution method; assay type: functional; details: R6, 24 h
Summary of the method: (§2)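 Broth microdilution in Mueller-Hinton broth with 0.85% NaCl, inoculum about 10^5 CFU per 100 μL. Compounds diluted from 25.6 mg/mL stocks in water to 2-fold series, final 0.062–128 μg/mL. […] Three independent determinations.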

Staphylococcus aureus [4] = test: Antibacterial activity against methicillin-resistant Staphylococcus aureus OM584 after 24 hrs by microdilution method; assay type: functional; details: OM584, 24 h; summary of the method: as §1
Staphylococcus aureus [5] = test: Antibacterial activity against vancomycin-intermediate Staphylococcus aureus Mu50 after 24 hrs by microdilution method; assay type: functional; details: Mu50, 24 h; summary of the method: as §1
[6] = Inhibition of Escherichia coli DNA topoisomerase 4 subunit ParC/DNA topoisomerase 4 subunit ParE-mediated decatenation of kDNA by densitometry
Summary of the method: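 Purchased E. coli topoIV kit enzyme, one unit with 200 ng kDNA, 37 °C, 30 min. Buffer: 50 mM HEPES-KOH pH 7.6, 5 mM magnesium acetate, 100 mM potassium glutamate, 10 mM DTT, 1 mM ATP, 40% glycerol. Gel on 1.0% agarose in TAE. IC50 of decatenation from densitometry by interpolation equation, at least three determinations.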

Pseudomonas aeruginosa = test: Antibacterial activity against Pseudomonas aeruginosa PAO1 after 24 hrs by microdilution method; assay type: functional; details: PAO1, 24 h; summary of the method: as §2
Staphylococcus aureus [7] = test: Antibacterial activity against methicillin-resistant Staphylococcus aureus N315 after 24 hrs by microdilution method; assay type: functional; details: N315, 24 h; summary of the method: as §1
Enterococcus [8] = test: Antibacterial activity against vancomycin resistant Enterococcus FN-1 after 24 hrs by microdilution method; assay type: functional; details: FN-1, 24 h; summary of the method: as §1
Enterococcus [9] = test: Antibacterial activity against vancomycin resistant Enterococcus NCTC 12201 after 24 hrs by microdilution method; assay type: functional; details: NCTC 12201, 24 h; summary of the method: as §1
Staphylococcus aureus [10] = test: Antibacterial activity against methicillin-resistant Staphylococcus aureus OM481 after 24 hrs by microdilution method; assay type: functional; details: OM481, 24 h; summary of the method: as §1
Escherichia coli = test: Antibacterial activity against Escherichia coli K-12 after 24 hrs by microdilution method; assay type: functional; details: K-12, 24 h; summary of the method: as §2
Staphylococcus aureus [11] = test: Antibacterial activity against methicillin-resistant Staphylococcus aureus COL after 24 hrs by microdilution method; assay type: functional; summary of the method: as §1

Structure (SMILES) | IC50 [1] | IC50 [2] | MIC (Staphylococcus aureus [3]) | MIC (Streptococcus pneumoniae) | MIC (Staphylococcus aureus [4]) | MIC (Staphylococcus aureus [5]) | IC50 [6] | MIC (Pseudomonas aeruginosa) | MIC (Staphylococcus aureus [7]) | MIC (Enterococcus [8]) | MIC (Enterococcus [9]) | MIC (Staphylococcus aureus [10]) | MIC (Escherichia coli) | MIC (Staphylococcus aureus [11])
O=c1c(O[C@@H]2O[C@H](CO)[C@H](O)[C@H](O)[C@H]2O)c(-c2ccc(O)c(O)c2)oc2cc(O[C@@H]3O[C@H](CO)[C@H](O)[C@H](O)[C@H]3O)cc(O)c12 | 200 nM | 260 nM | > 128 µg/mL | > 128 µg/mL | > 128 µg/mL | > 128 µg/mL | 5340 nM | 32 µg/mL (≈ 51.1 µM) | > 128 µg/mL | > 128 µg/mL | > 128 µg/mL | > 128 µg/mL | 32 µg/mL (≈ 51.1 µM) | > 128 µg/mL
CCOc1ccc(C(=O)OC[C@H]2O[C@@H](Oc3c(-c4ccc(O)c(O)c4)oc4cc(O)cc(O)c4c3=O)[C@H](OC(=O)c3ccc(OCC)cc3)[C@@H](O)[C@H]2O)cc1 | 1780 nM | 430 nM | 4 µg/mL (≈ 5.26 µM) | 4 µg/mL (≈ 5.26 µM) | 4 µg/mL (≈ 5.26 µM) | 4 µg/mL (≈ 5.26 µM) | 11300 nM | > 128 µg/mL | 8 µg/mL (≈ 10.5 µM) | 8 µg/mL (≈ 10.5 µM) | 8 µg/mL (≈ 10.5 µM) | 4 µg/mL (≈ 5.26 µM) | > 128 µg/mL | 16 µg/mL (≈ 21 µM)
CCOc1ccc(CCC(=O)OC[C@H]2O[C@@H](Oc3c(-c4ccc(O)c(O)c4)oc4cc(O)cc(O)c4c3=O)[C@H](OC(=O)CCc3ccc(OCC)cc3)[C@@H](O)[C@H]2O)cc1 | 2990 nM | 5390 nM | 8 µg/mL (≈ 9.79 µM) | 8 µg/mL (≈ 9.79 µM) | 4 µg/mL (≈ 4.9 µM) | 8 µg/mL (≈ 9.79 µM) | > 12000 nM | > 128 µg/mL | 2 µg/mL (≈ 2.45 µM) | 16 µg/mL (≈ 19.6 µM) | 16 µg/mL (≈ 19.6 µM) | 4 µg/mL (≈ 4.9 µM) | > 128 µg/mL | 8 µg/mL (≈ 9.79 µM)
O=C(CCc1ccc(O)cc1)OC[C@H]1O[C@@H](Oc2c(-c3ccc(O)c(O)c3)oc3cc(O)cc(O)c3c2=O)[C@H](OC(=O)CCc2ccc(O)cc2)[C@@H](O)[C@H]1O | 1590 nM | 2390 nM | 2 µg/mL (≈ 2.63 µM) | 4 µg/mL (≈ 5.26 µM) | 1 µg/mL (≈ 1.31 µM) | 2 µg/mL (≈ 2.63 µM) | 10900 nM | > 128 µg/mL | 2 µg/mL (≈ 2.63 µM) | 4 µg/mL (≈ 5.26 µM) | 4 µg/mL (≈ 5.26 µM) | 1 µg/mL (≈ 1.31 µM) | > 128 µg/mL | 4 µg/mL (≈ 5.26 µM)
O=C(CCCCc1ccc(F)cc1)OC[C@H]1O[C@@H](Oc2c(-c3ccc(O)c(O)c3)oc3cc(O)cc(O)c3c2=O)[C@H](OC(=O)CCCCc2ccc(F)cc2)[C@@H](O)[C@H]1O | 4050 nM | 5020 nM | 4 µg/mL (≈ 4.87 µM) | 8 µg/mL (≈ 9.75 µM) | 4 µg/mL (≈ 4.87 µM) | 16 µg/mL (≈ 19.5 µM) | > 12000 nM | > 128 µg/mL | 2 µg/mL (≈ 2.44 µM) | 16 µg/mL (≈ 19.5 µM) | 16 µg/mL (≈ 19.5 µM) | 4 µg/mL (≈ 4.87 µM) | > 128 µg/mL | 16 µg/mL (≈ 19.5 µM)
CCCc1ccc(C(=O)OC[C@H]2O[C@@H](Oc3c(-c4ccc(O)c(O)c4)oc4cc(O)cc(O)c4c3=O)[C@H](OC(=O)c3ccc(CCC)cc3)[C@@H](O)[C@H]2O)cc1 | 1930 nM | 770 nM | 2 µg/mL (≈ 2.64 µM) | 2 µg/mL (≈ 2.64 µM) | 4 µg/mL (≈ 5.29 µM) | 4 µg/mL (≈ 5.29 µM) | 10900 nM | > 128 µg/mL | 2 µg/mL (≈ 2.64 µM) | 8 µg/mL (≈ 10.6 µM) | 4 µg/mL (≈ 5.29 µM) | 4 µg/mL (≈ 5.29 µM) | > 128 µg/mL | 16 µg/mL (≈ 21.1 µM)
Cc1ccc(CCC(=O)OC[C@H]2O[C@@H](Oc3c(-c4ccc(O)c(O)c4)oc4cc(O)cc(O)c4c3=O)[C@H](OC(=O)CCc3ccc(C)cc3)[C@@H](O)[C@H]2O)cc1 | 1490 nM | 2090 nM | 0.25 µg/mL (≈ 0.33 µM) | 0.25 µg/mL (≈ 0.33 µM) | 0.25 µg/mL (≈ 0.33 µM) | 0.5 µg/mL (≈ 0.661 µM) | 9460 nM | > 128 µg/mL | 0.25 µg/mL (≈ 0.33 µM) | 0.5 µg/mL (≈ 0.661 µM) | 0.5 µg/mL (≈ 0.661 µM) | 0.25 µg/mL (≈ 0.33 µM) | > 128 µg/mL | 1 µg/mL (≈ 1.32 µM)
O=C(CCc1ccc(F)cc1)OC[C@H]1O[C@@H](Oc2c(-c3ccc(O)c(O)c3)oc3cc(O)cc(O)c3c2=O)[C@H](O)[C@@H](O)[C@H]1O | 2990 nM | 1400 nM | 16 µg/mL (≈ 26 µM) | 32 µg/mL (≈ 52.1 µM) | 16 µg/mL (≈ 26 µM) | 32 µg/mL (≈ 52.1 µM) | 11500 nM | > 128 µg/mL | 16 µg/mL (≈ 26 µM) | 16 µg/mL (≈ 26 µM) | 16 µg/mL (≈ 26 µM) | 16 µg/mL (≈ 26 µM) | > 128 µg/mL | 32 µg/mL (≈ 52.1 µM)
Cc1ccc(CC(=O)OC[C@H]2O[C@@H](Oc3c(-c4ccc(O)c(O)c4)oc4cc(O)cc(O)c4c3=O)[C@H](OC(=O)Cc3ccc(C)cc3)[C@@H](O)[C@H]2O)cc1 | 2690 nM | 2210 nM | 4 µg/mL (≈ 5.49 µM) | 2 µg/mL (≈ 2.74 µM) | 2 µg/mL (≈ 2.74 µM) | 4 µg/mL (≈ 5.49 µM) | 10500 nM | > 128 µg/mL | 8 µg/mL (≈ 11 µM) | 8 µg/mL (≈ 11 µM) | 4 µg/mL (≈ 5.49 µM) | 2 µg/mL (≈ 2.74 µM) | > 128 µg/mL | 16 µg/mL (≈ 22 µM)
O=C(OC[C@H]1O[C@@H](Oc2c(-c3ccc(O)c(O)c3)oc3cc(O)cc(O)c3c2=O)[C@H](OC(=O)c2ccc(F)cc2)[C@@H](O)[C@H]1O)c1ccc(F)cc1 | 520 nM | 380 nM | 4 µg/mL (≈ 5.65 µM) | 4 µg/mL (≈ 5.65 µM) | 2 µg/mL (≈ 2.82 µM) | 2 µg/mL (≈ 2.82 µM) | 11000 nM | > 128 µg/mL | 8 µg/mL (≈ 11.3 µM) | 4 µg/mL (≈ 5.65 µM) | 4 µg/mL (≈ 5.65 µM) | 2 µg/mL (≈ 2.82 µM) | > 128 µg/mL | 8 µg/mL (≈ 11.3 µM)
O=c1c(O)c(-c2ccc(O)c(O)c2)oc2cc(O)cc(O)c12 [QUERCETIN] |  | 140 nM | > 128 µg/mL | > 128 µg/mL | > 128 µg/mL | > 128 µg/mL | 6420 nM | > 128 µg/mL | > 128 µg/mL | > 128 µg/mL | > 128 µg/mL | > 128 µg/mL | 64 µg/mL (≈ 212 µM) | > 128 µg/mL
Cc1ccc(CCC(=O)OC[C@H]2O[C@@H](Oc3c(-c4ccc(O)c(O)c4)oc4cc(O)cc(O)c4c3=O)[C@H](O)[C@@H](O)[C@H]2O)cc1 | 2570 nM | 1790 nM | 16 µg/mL (≈ 26.2 µM) | 32 µg/mL (≈ 52.4 µM) | 16 µg/mL (≈ 26.2 µM) | 16 µg/mL (≈ 26.2 µM) | 12000 nM | > 128 µg/mL | 16 µg/mL (≈ 26.2 µM) | 32 µg/mL (≈ 52.4 µM) | 32 µg/mL (≈ 52.4 µM) | 16 µg/mL (≈ 26.2 µM) | > 128 µg/mL | 32 µg/mL (≈ 52.4 µM)
